Source: PubChem
hIAP act: human IAP activation; purified human IAP, CDP-Star luminescence, 30 min; hits give high values; 1 = vehicle-only enzyme, 0 = enzyme-free background; activation factor at 10 µM; hit rate 0.16% among 330,000; P09923;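 active means activation factor of the enzyme at least 2-fold when tested at 20 µM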
Target sequence (P09923 whole entry, looked up): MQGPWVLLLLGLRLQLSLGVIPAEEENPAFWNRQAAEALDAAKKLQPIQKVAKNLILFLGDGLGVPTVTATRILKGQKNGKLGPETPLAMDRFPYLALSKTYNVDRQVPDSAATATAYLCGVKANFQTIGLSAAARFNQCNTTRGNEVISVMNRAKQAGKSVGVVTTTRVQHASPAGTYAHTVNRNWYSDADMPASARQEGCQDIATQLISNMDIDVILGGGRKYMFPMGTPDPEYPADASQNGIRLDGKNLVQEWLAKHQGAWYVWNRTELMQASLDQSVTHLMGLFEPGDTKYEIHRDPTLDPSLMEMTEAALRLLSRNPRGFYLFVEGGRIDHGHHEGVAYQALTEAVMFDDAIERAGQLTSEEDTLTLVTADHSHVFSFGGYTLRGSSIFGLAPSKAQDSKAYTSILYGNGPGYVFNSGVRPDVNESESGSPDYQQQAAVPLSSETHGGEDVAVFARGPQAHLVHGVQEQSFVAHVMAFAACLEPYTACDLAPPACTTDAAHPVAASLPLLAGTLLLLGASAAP
hIAP inh: blocks human intestinal alkaline phosphatase. AID 2544. purified IAP, CDP-Star luminescence, 30 min. inhibition, % at 10 µM. hit rate 0.12% among 330,000;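 active means inhibition reaching a set limit with compound at 10 µM in the primary screen, cut at about 35% in these data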;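 further: plate controls were DMSO wells with enzyme for no effect and no-enzyme buffer wells for full effect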
mIAP inh: mouse IAP inhibition; AID 2806; purified mouse IAP, CDP-Star luminescence, 30 min; inhibition, % at 10 µM; hit rate 0.2% among 330,000;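 active means inhibition of at least 40% at 10 µM in the primary screen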;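 further: plate controls were DMSO with enzyme for no effect and no enzyme wells for full effect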
bIAP activator: intestinal alkaline phosphatase (bovine) activation; purified bovine IAP, CDP-star luminescence, 30 min; hits give high values; fold of DMSO-control signal, blank-subtracted; activation factor at 20 µM; hit rate 0.17% among 200,000;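 active means activation factor of 2 or more at 20 µM, a signal rise over negative controls twice the positive control's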
mIAP activ: increases mouse intestinal alkaline phosphatase activity; hit rate 0.24% among 330,000; activation factor at 10 µM; muIAP, CDP-Star luminescence, 30 min; hits give high values; 1 = vehicle-only enzyme signal, 0 = enzyme-free wells; AID 2805;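 active means activation factor of at least 2 at 20 µM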
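also added = chemiluminescent substrate CDP-Star | test system = mouse IAP enzyme | signal = chemiluminescence readout | compound = DMSO-dissolved test compounds | incubation = 30 min at room temperature | benchmarks = DMSO wells, no-enzyme wells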
bIAP inh: blocks bovine intestinal alkaline phosphatase activity | purified bovine IAP, CDP-star luminescence, 30 min | inhibition, % at 20 µM | 190,000 tested, under 10 active;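 active means over 50% inhibition of intestinal alkaline phosphatase at 20 µM in the single-dose screen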
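Assay system – bovine IAP enzyme · Quantity – bovine IAP at 1/65,000,000 final dilution · Detection – CDP-star luminescence signal · Times – 30 min reaction at room temperature · Also added – CDP-star substrate at 30 µM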
mIAP inh conf: mouse IAP inhibition confirmation. shares compounds with mIAP inh. purified mouse IAP, CDP-Star luminescence, 30 min. inhibition, % at 10 µM. hit rate 4.7% among 11,000;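 active means inhibition of at least 40% at 10 µM in either of the two replicates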;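 further: plate controls were DMSO wells with enzyme for no effect and buffer wells lacking enzyme for full effect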
* marks the source's active call; other numbers are inactive results. A selection: hits, their analogues and other compounds. The true share with any hit is near 0.77%.

`Cc1cc2nc3ccc(N(C)C)cc3nc2cc1N` gave hIAP act 1, hIAP inh -2, mIAP inh 57*, mIAP activ 0.43 and mIAP inh conf 65*.
CCN(CC)c1ccc(S(=O)(=O)N2CCOCC2)cc1NC(=O)Nc1ccccc1 was read as hIAP act 1, hIAP inh -5, mIAP inh -366, mIAP activ 4.7* and mIAP inh conf -153.
O=C(Nc1ccnn1C1CCN(Cc2cccc(F)c2F)CC1)C1CCCC1 was read as hIAP act 1.4, hIAP inh -41, mIAP inh -2 and mIAP activ 1.
Screening COc1ccc(NC(=O)CCNS(=O)(=O)c2ccc3[nH]c(=O)oc3c2)cc1Cl returned hIAP act 0.87, hIAP inh 13, mIAP inh 44*, mIAP activ 0.56 and mIAP inh conf 65*.
For O=C(NC(=S)NCCCN1CCOCC1)c1cccc2ccccc12 the results were hIAP act 0.93, hIAP inh 7, mIAP inh 3, bIAP activator 1.2, mIAP activ 0.97 and bIAP inh -18.
Screening CCC(=O)Nc1ccc2c(c1)ncn2-c1ccc(C)cc1 returned hIAP act 1, hIAP inh -4, mIAP inh 5, bIAP activator 0.9, mIAP activ 0.95 and bIAP inh 11.
`CCOC(=O)c1ccc(NC(=S)NC(=O)C2CCCC2)cc1` gave hIAP act 0.92, hIAP inh 8, mIAP inh 0 and mIAP activ 0.99.
CN(CC(=O)Nc1cccc(F)c1)C(=O)/C=C/c1ccc2ccccc2n1 was read as hIAP act 1.2, hIAP inh -19, mIAP inh 0 and mIAP activ 1.
COc1ccccc1NS(=O)(=O)c1cccc(C(=O)N2CCN(Cc3ccc4c(c3)OCO4)CC2)c1 was read as hIAP act 1.1, hIAP inh -9, mIAP inh 3 and mIAP activ 0.97.
CCOC(=O)CNC(=O)N1CCCC(N(C)CCc2ccccc2)C1 (stereo unspecified) was read as hIAP act 1, hIAP inh 0, mIAP inh -11 and mIAP activ 1.1.
`Cc1cccc(C)c1NC1=NC2(CCCCC2)N=C(N)N1` gave hIAP act 1.2, hIAP inh -24, mIAP inh -4, bIAP activator 1.2, mIAP activ 1 and bIAP inh -20.
Screening Nc1ccncc1N returned hIAP act 1.2, hIAP inh -21, mIAP inh 72*, mIAP activ 0.28 and mIAP inh conf 75*.
COc1ccc(C2CC(c3ccccc3C(F)(F)F)=NN2c2ccc(S(N)(=O)=O)cc2)cc1 (stereo unspecified) was read as mIAP inh -123, mIAP activ 2.2* and mIAP inh conf -121.
`CSc1ccc(CN2CCC(n3nccc3NC(=O)CCCc3ccccc3)CC2)cc1` gave hIAP act 1.8, hIAP inh -84, mIAP inh -171, mIAP activ 2.7* and mIAP inh conf -126.
Screening CC(=O)Nc1ccc(S(=O)(=O)Nc2nc3ccccc3nc2Nc2ccc(C(=O)O)c(O)c2)cc1 returned hIAP act 0.99, hIAP inh 0, mIAP inh 42*, mIAP activ 0.58 and mIAP inh conf 50*.
Screening O=C(NNC(=O)c1cc2cc(Br)ccc2oc1=O)c1ccc(O)cc1O returned hIAP act 1.1, hIAP inh -5, mIAP inh 77*, bIAP activator 0.7, mIAP activ 0.23, bIAP inh 31 and mIAP inh conf 82*.
Screening COc1ccc(Br)cc1/C=c1\sc2nc(-c3ccco3)nn2c1=O returned hIAP act 1, hIAP inh -3, mIAP inh 60*, bIAP activator 0.9, mIAP activ 0.4, bIAP inh 5 and mIAP inh conf 70*.
Screening COc1ccc(NS(=O)(=O)c2cn(C)c(=O)n(C)c2=O)cc1 returned hIAP act 0.86, hIAP inh 14, mIAP inh -6 and mIAP activ 1.1.
Screening CC(C)c1cccc(C2=CC(=O)C[C@H](c3ccc4c(c3)OCO4)C2)c1 returned hIAP act 0.84, hIAP inh 16, mIAP inh 5 and mIAP activ 0.95.
